Published values from different studies.
Protocols differ between the studies behind these lines. pEC50, pIC50, pKd, pKi: −log10 of the molar value.
Ribonuclease H1: Ribonuclease H1 (Homo sapiens, UniProt O60930)
F10: Coagulation factor X (F10, Homo sapiens, UniProt P00742)
CNR2: Cannabinoid receptor 2 (CNR2, Homo sapiens, UniProt P34972)

| SMILES | target | assay | conditions | endpoint | value |
| --- | --- | --- | --- | --- | --- |
| O=C1Cc2cc(-c3ccco3)ccc2C(=O)N1O | Ribonuclease H1 | enzyme activity, inhibitor |  | pIC50 | 5.62 |
| N#CC(C#N)=Cc1ccc([N+](=O)[O-])c(O)c1 | Casein kinase I isoform alpha (CSNK1A1, Homo sapiens, UniProt P48729) | binding, SPR |  | pKd | < 4.30 |
| CCOC(=O)c1ccc(OC(=O)CCCCCN=C(N)N)cc1 | F10 | enzyme activity, inhibitor |  | pIC50 | 6.10 |
| N=C(N)NCCC[C@H](NC(=O)[C@H](Cc1ccccc1)NC(=O)[C@H](CCC(N)=O)NC(=O)OCc1ccccc1)C(=O)c1nccs1 | F10 | cell-free assay |  | pKi | 7.80 |
| CCCCCc1ccccc1C/C=C\C/C=C\C/C=C\CCCC(=O)N[C@H](C)CO | CNR2 | cAMP, agonist |  | pEC50 | 6.17 |
| O=C1c2ccccc2C(c2ccccc2F)C(=O)N1O (centres unmarked) | Ribonuclease H1 | enzyme activity, inhibitor |  | pIC50 | 5.33 |
| CC[C@H](C)[C@@H](C(=O)N1CCC[C@H]1c1nccs1)N(C)C(=O)[C@H](CC(C)C)N(C)C(=O)[C@H](Cc1ccc(OC)cc1)N(C)C(=O)/C=C(\C)OC | CNR2 | β-arrestin recruitment, antagonist |  | pIC50 | 4.75 |
| CCCC[C@H](NC(C)=O)C(=O)N[C@H]1CC(=O)NCCCC[C@@H](C(=O)N2CCC[C@@H]2C(=O)N[C@@H](C(=O)N2CCC[C@@H]2C(N)=O)C(C)C)NC(=O)[C@H](Cc2c[nH]c3ccccc23)NC(=O)[C@H](CCCNC(=N)N)NC(=O)[C@@H](Cc2ccccc2)NC(=O)[C@@H]2CCCN2C1=O | Melanocortin receptor 5 (MC5R, Homo sapiens, UniProt P33032) | cAMP, agonist |  | pEC50 | 9.41 |
| CC(C)(NC(=O)c1nn(CCCCC(F)(F)F)c2ccccc12)c1cccc(C(N)=O)c1 | CNR2 | ligand displacement, radioligand | cell membranes | pKi | 6.52 |
| c1cncc([C@@H]2CCCN2)c1 | Neuronal acetylcholine receptor; alpha2/beta2 (Rattus norvegicus, UniProt P12389+P12390) | cell-free assay, radioligand |  | pKi | 7.06 |
| CC(C)(NC(=O)c1nn(CC2CCCC2)c2ccccc12)c1cccc(C(N)=O)c1 | CNR2 | ligand displacement, radioligand | cell membranes | pKi | 6.96 |
| CCCCC/C=C\C/C=C\C/C=C\Cc1ccccc1CCCC(=O)N[C@H](C)CO | CNR2 | cAMP, agonist |  | pEC50 | 7.90 |
| CCCCCn1nc(C(=O)NC(C)(C)c2cccc(C(N)=O)c2)c2ccccc21 | CNR2 | ligand displacement, radioligand | cell membranes | pKi | 6.60 |
| CCCCC/C=C\[C@H](C)/C=C\C/C=C\Cc1ccccc1CCCC(=O)OC(CO)CO | CNR2 | cAMP, agonist |  | pEC50 | 5.95 |
| C[C@H](NC(=O)[C@H](CCC(N)=O)NC(=O)CCCCNC(=N)N)C(=O)N[C@@H](CCCNC(=N)N)C(=O)c1nc2ccccc2s1 | F10 | cell-free assay |  | pKi | 7.07 |
| COc1cc2c(cc1OC)CN(CCc1ccc(NC(=O)c3cccc4c(=O)c5cccc(OC)c5[nH]c34)cc1)CC2 | D(1B) dopamine receptor (DRD5, Homo sapiens, UniProt P21918) | cell-free assay |  | pKi | < 5.00 |
| CCCCC/C=C\[C@H](C)/C=C\C/C=C\Cc1ccccc1CCCC(=O)N[C@H](C)CO | CNR2 | β-arrestin recruitment, agonist |  | pEC50 | 6.67 |
